From the M2OR odorant receptor database

Each compound was assayed against T1, OR2G2 (Homo sapiens) (UniProt Q8NGZ5). Conditions: stereoisomer not certain.
T1 sequence (whole entry): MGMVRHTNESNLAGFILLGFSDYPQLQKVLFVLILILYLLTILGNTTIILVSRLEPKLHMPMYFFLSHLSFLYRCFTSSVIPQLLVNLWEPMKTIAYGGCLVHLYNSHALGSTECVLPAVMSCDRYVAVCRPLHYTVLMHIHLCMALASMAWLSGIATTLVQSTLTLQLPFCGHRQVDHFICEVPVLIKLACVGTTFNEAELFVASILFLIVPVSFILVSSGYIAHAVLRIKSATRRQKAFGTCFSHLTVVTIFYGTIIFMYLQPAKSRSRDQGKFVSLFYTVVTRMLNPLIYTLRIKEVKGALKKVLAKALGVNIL
Method in brief: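 Whether a receptor–molecule pair is responsive (active) rests on the original authors' judgment that its measured signal was statistically different from baseline. Pairs without that judgment are non-responsive (inactive). Sources used varied assay methods, commonly transient luciferase assays in mammalian cell lines.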
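Further: active if original authors judged signal statistically different from baseline.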

`CC(C)(C)C1CCCCC1OCCCCO` (centres undefined) was tested. Which “odorant receptor agonist call” value did it give?
Its value is “inactive”.

`CC1=CCC2CC1C2(C)C` (centres undefined) was tested. Which “odorant receptor agonist call” value did it give?
The value was “inactive”.

How did the “odorant receptor agonist call” value turn out when `CC(C)=CCCC(C)CC=O` (centres undefined) was run?
The value was “inactive”.

`Cc1occc(=O)c1OC(=O)C(C)C` was tested. Which “odorant receptor agonist call” value did it give?
The value was “active”.

How did the “odorant receptor agonist call” value turn out when `CCC=C(C)C(O)CCCCC` (centres undefined) was run?
Its value is “inactive”.

For `CC(=O)C=CC1=C(C)CCCC1(C)C`, which “odorant receptor agonist call” value is on record?
Its value is “inactive”.

Which “odorant receptor agonist call” value does the source give for `OCc1ccccc1` here?
The value was “inactive”.

With `CCOC(=O)CC1(C)OCCO1` as the compound, how does the “odorant receptor agonist call” value read?
Its value is “inactive”.

How did the “odorant receptor agonist call” value turn out when `CCCCCC1COCCC1OC(C)=O` (centres undefined) was run?
The value was “inactive”.

Which “odorant receptor agonist call” value does the source give for `C=CCOC(=O)COCCC(C)C` here?
Its value is “inactive”.

With `CCC(=O)C=CC1C(C)=CCCC1(C)C` (centres undefined) as the compound, how does the “odorant receptor agonist call” value read?
The value was “inactive”.

For `CC1CC(C)(c2ccccc2)CO1` (centres undefined), which “odorant receptor agonist call” value is on record?
The value was “inactive”.

Which “odorant receptor agonist call” value does the source give for `COc1ccc(C)cc1` here?
Its value is “inactive”.

For `CCc1ccc(CC(C)(C)C=O)cc1`, which “odorant receptor agonist call” value is on record?
The value was “inactive”.

For `CCCC(C)C(=O)OCC` (centres undefined), which “odorant receptor agonist call” value is on record?
The value was “inactive”.

`COC1CC2CC1C1CC(C=O)CC21` (centres undefined) was tested. Which “odorant receptor agonist call” value did it give?
Its value is “inactive”.

How did the “odorant receptor agonist call” value turn out when `CC(C)CCCC(C)(C)O` was run?
The value was “inactive”.

How did the “odorant receptor agonist call” value turn out when `CCCCCCCCC(OC(C)=O)OC(C)=O` was run?
The value was “inactive”.

For `CC=CC(=O)C1C(C)=CCCC1(C)C` (centres undefined), which “odorant receptor agonist call” value is on record?
Its value is “active”.
